# Screens: PubChem, Broad Institute
# The list is not random: actives were taken first. Their share in the collection is about 3%.
# PGC1a acetyl inh: modulators of PGC1a acetylation | U2OS PGC1a acetylation, AlphaScreen anti-acetyl-lysine; with virally co-expressed GCN5 acetyltransferase | inhibition, % at 15.6 µM | 350,000 tested, 0.17% active | AID 651687;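 active = every replicate shows inhibition of at least 40%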
# Ecoli rRNA inh: inhibits bacterial ribosomal RNA function over humanized ribosomes | E. coli WT GFP vs humanized-ribosome RFP mutants, fluorescence, 24 h; stronger effect = lower value; DMSO median 0, no signal -100 | GFP signal change (wild-type ribosome), % (test concentration not listed) | 350,000 tested, 1.6% active | AID 720706;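 active = significant combined selectivity score with lowered wild-type GFP, culture density cut under 30%, mutant RFP and density less affected; inactive = any of these conditions unmet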
# SIRT5 inh: blocks human SIRT5 desuccinylation of peptide; Q9NXA8; Purified SirT5, succinyl-peptide AMC, trypsin-coupled fluorescence; inhibition, % at 15 µM; 330,000 tested, 1.1% active; in the data active = inhibition above about 15%
# Target sequence (Q9NXA8 whole entry, looked up): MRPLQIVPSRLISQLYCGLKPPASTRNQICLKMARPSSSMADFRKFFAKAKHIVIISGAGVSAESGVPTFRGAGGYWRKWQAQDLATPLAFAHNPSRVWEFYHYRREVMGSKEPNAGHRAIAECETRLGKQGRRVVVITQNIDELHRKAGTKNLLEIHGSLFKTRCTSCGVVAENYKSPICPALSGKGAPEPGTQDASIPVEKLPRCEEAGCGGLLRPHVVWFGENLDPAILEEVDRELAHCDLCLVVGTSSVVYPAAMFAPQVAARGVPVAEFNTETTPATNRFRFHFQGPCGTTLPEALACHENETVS
# S100A4 inh HTS: blocks human S100A4 binding to myosin IIA peptide; P26447; S100A4/TAMRA-MyoIIA peptide fluorescence polarization; inhibition, % at 10.7 µM; 360,000 tested, 0.14% active;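 active = mean inhibition of at least 70% across replicates, with every replicate also reaching that level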
# Target sequence (P26447 whole entry, looked up): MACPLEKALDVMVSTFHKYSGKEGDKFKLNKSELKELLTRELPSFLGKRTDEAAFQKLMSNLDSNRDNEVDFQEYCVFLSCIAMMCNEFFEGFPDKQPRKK
#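 Compound dosing: one dose per compound; test system: human S100A4 monomer with TAMRA-labelled myosin IIA peptide; probe or stimulus: TAMRA-labelled myosin IIA heavy-chain peptide probe, 5 nM; medium: HEPES buffer with Ca2+, pH 7.2; schedule: 5 min incubation before reading; benchmarks: neutral control DMSO, positive control TFP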
# Cneo AK release: causes C. neoformans cell lysis; adenylate kinase release luminescence, 4 h; normalised: neutral wells 0, clomiphene wells 100; lysis activity, % at 15 µM; 360,000 tested, 0.2% active; AID 651654;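 active = mean lysis activity across replicates of at least 80%, whatever share of replicates individually reach that level; inactive = mean lysis activity below 80%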
#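 Material: C. neoformans cells | Amount: Yeast cell density of 5 × 10^6 cells/mL | Medium: Fresh YPD growth medium | Dosing: Single dose | Times: Static 4 h at 37 °C with compound, 1 h detection | Detection: AK luminescence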
# Statin myotox sup: suppression of simvastatin myotoxicity; C2C12 myotubes + simvastatin, ATP luminescence, 48 h; scaled: DMSO 0, geranylgeraniol control 100; AID 602340; rescue of ATP level, % at 7.49 µM; 330,000 tested, 0.78% active;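 active = mean ATP rescue above about 67%, or every replicate alone reaching that limit, limit read from the data, passing the limit was not always enough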;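 also: myotubes were challenged with 10 µM simvastatin during compound exposure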
# A number is an active result; - = inactive; . = no result given.
SMILES,PGC1a acetyl inh,Ecoli rRNA inh,SIRT5 inh,S100A4 inh HTS,Cneo AK release,Statin myotox sup
COc1ccc(CCN(Cc2cc3ccc(C)cc3n3nnnc23)C(C)=O)cc1OC,.,-,26,-,.,.
CCOC(=O)c1c(NC(=O)Cn2cnc3sc(C)c(-c4ccccc4)c3c2=O)sc(C)c1C,.,-,-,-,.,.
CCOc1cc(/C=N/Nc2ccc(S(=O)(=O)Nc3ccccc3C(=O)O)cc2[N+](=O)[O-])cc(Cl)c1O,.,-8.1,.,-,-,-
O=C(/C=C/c1cccc([N+](=O)[O-])c1)NCCSCc1ccc(Cl)cc1,.,-20,-,-,.,.
O=C(O)Cc1c(O)ccc2ccccc12,-,.,.,.,-,121
N#C/C(=N\Nc1ccc(F)cc1)C(=O)C1CC1,-,-34,-,-,-,.
C[C@H]1CN([C@@H](C)CO)C(=O)c2cc(NC(=O)CCN3CCOCC3)ccc2O[C@H]1CN(C)C(=O)Nc1ccc2c(c1)OCO2,-,-,20,-,-,-
O=C(Cc1ccccn1)N1CC(=O)N2[C@@H](CO)[C@H](c3ccc(C#CC4CC4)cc3)[C@@H]2C1,-,-,-,-,.,.
C[C@@H]1CN([C@@H](C)CO)C(=O)c2cccc(NC(=O)CCCCCC(=O)Nc3ccccc3N)c2O[C@@H]1CN(C)C(=O)Nc1cccc2ccccc12,-,-,-,-,.,.
C[C@H]1CN([C@@H](C)CO)C(=O)c2cc(NC(=O)Nc3ccc4c(c3)OCO4)ccc2O[C@H]1CN(C)Cc1ccc(-c2ccccc2)cc1,-,-,-,-,-,.
O=C(Cn1nc(-c2ccc(F)cc2)ccc1=O)Nc1ccc2c(c1)OCCO2,-,-,-,-,-,-
COc1ccc(Cl)cc1NC(=O)CN(C)C(=O)Cn1[nH]c(=O)c2ccccc2c1=O,-,-20.1,-,-,-,-
CN(Cc1cnccn1)Cc1nc(Cc2cccc(F)c2)no1,.,-,-,-,-,-
Cc1noc(C)c1NC(=O)N(C)C[C@H]1OCCCC[C@@H](C)Oc2ccc(NC(=O)Nc3ccc4c(c3)OCO4)cc2C(=O)N([C@H](C)CO)C[C@@H]1C,-,-,-,-,-,-
O=C(c1ccc2c(c1)OCO2)N1CC(=O)N2[C@H](CO)[C@H](c3ccc(C#CC4CCCC4)cc3)[C@@H]2C1,-,-,-,-,.,.
CC=Cc1ccc2n(c1=O)C[C@@H]1[C@@H](CO)[C@H](C(=O)Nc3ccccc3)N(CC)[C@H]21 (mixture of isomers),.,-,-,-,.,.
CC(C)CC#Cc1ccc2c(c1)O[C@@H](CN(C)Cc1cccc(F)c1)[C@H](C)CN([C@H](C)CO)S2(=O)=O,-,-,16,-,-,.
C[C@H]1CN([C@@H](C)CO)S(=O)(=O)c2ccc(C#CC3CC3)cc2O[C@@H]1CN(C)Cc1ccc(F)cc1,-,-,19,-,-,-
Cc1cc(C(=O)NC2CCC(C)CC2)c(C)o1 (stereo not drawn),-,-,-,-,-,-
CCc1nnc(NS(=O)(=O)c2ccc(N/C=C(\C=O)c3nc4cc(Cl)ccc4o3)cc2)s1,-,-,-,-,-,93.1
COc1ccccc1NC(=S)NC1CCCC1,-,-,.,-,.,.
CC(=O)c1c(C)[nH]c(C(=O)OCC(=O)Nc2cc(S(=O)(=O)N3CCCC3)ccc2Cl)c1C,-,.,.,.,-,-
S=c1[nH]c2ccc(Cl)cc2[nH]1,-,.,.,.,-,.
C[C@H]1CN([C@@H](C)CO)S(=O)(=O)c2ccc(C#CCN(C)C)cc2O[C@H]1CN(C)CC1CC1,-,-,-,-,-,-
O=C(c1cccc(F)c1)N1CC(=O)N2[C@@H](CO)[C@@H](c3ccc(C4=CCCC4)cc3)[C@@H]2C1,-,-,-,-,.,.
SMILES,PGC1a acetyl inh,Ecoli rRNA inh,SIRT5 inh,S100A4 inh HTS,Cneo AK release,Statin myotox sup
CC(C)NC(=O)Nc1cccc2c1O[C@H](CN(C)C)[C@H](C)CN([C@@H](C)CO)C2=O,-,-,-,-,92,-
Cn1c(CSc2ncn[nH]2)nc2ccccc21,-,.,.,.,-,98
CCOC(=O)CSc1nc(N)c(C#N)c(-c2ccc(OCC)cc2)c1C#N,-,.,.,.,-,-
Cc1ccsc1/C=N/NC(=O)c1cccc(S(=O)(=O)Nc2ccccc2Cl)c1,.,.,-,-,.,.
Cc1occc1-c1nnc(SCC(=O)c2ccc(Cl)cc2)n1CC1CCCO1 (stereo not drawn),-,-,-,-,-,136.5
COc1cccc(C(=O)Nc2ccc3c(c2)C(=O)N(C)[C@@H]2CC[C@@H](CC(=O)NCCCN4CCOCC4)O[C@H]2CO3)c1,.,-,-,-,-,-
COc1ccc(CCNC(=O)c2cc([N+](=O)[O-])ccc2N2CCOCC2)cc1,.,-,-,-,.,-
O=C(C[C@H]1CC[C@H]2[C@@H](COC[C@@H](O)CN2CC2CCOCC2)O1)NCC1CC1,-,-,-,-,-,-
O=C1O[C@@H](c2ccccc2)[C@@H](c2ccccc2)N2[C@@H](c3ccccc3OCCO)[C@]3(C(=O)Nc4ccc(C#CC5=CCCCC5)cc43)[C@@H](C(=O)N3CCN(c4ncccn4)CC3)[C@H]12,.,.,16.5,-,-,.
COc1ccc(S(=O)(=O)N(C)C[C@@H]2OCCCC[C@H](C)Oc3ccc(NS(=O)(=O)c4ccc(Cl)cc4)cc3C(=O)N([C@@H](C)CO)C[C@H]2C)cc1,-,-,21,-,.,.
Cc1cc(C)n2nc(C(=O)Nc3ccc4c(c3)CCC4)nc2n1,-,-,15,-,-,-
COc1ccc(/C=C/C(=O)Nc2ccccc2)cc1S(=O)(=O)N1CCOCC1,-,-17.7,-,-,.,-
CCOC(=O)Cc1nnc(NC(=O)CCc2ccccc2)s1,.,-,17,-,.,.
Cc1cc(C)cc(N2CN=C3SCC(=O)N3C2)c1,-,.,.,.,-,.
O=C(C[C@@H]1C=C[C@@H](NS(=O)(=O)c2ccccc2)[C@H](CO)O1)NCc1ccncn1,-,-,-,-,-,-
COc1ccc(N(C(=O)Nc2ccc(Cl)cc2)C2=NCCC2)cc1,-,-36,-,-,-,-
CCC(=O)N1CC[C@@H]2[C@@H](CO)Nc3ccc(C#Cc4cccnc4)cc3[C@@H]21,-,-,19,-,-,-
C[C@H]1CN([C@@H](C)CO)S(=O)(=O)c2ccc(-c3cccc(C(=O)N(C)C)c3)cc2O[C@@H]1CN(C)Cc1ccc2c(c1)OCO2,-,-,15.5,-,-,-
